Laboratory results as given in ChEMBL document CHEMBL1944562, “Design, synthesis of some new (2-aminothiazol-4-yl)methylester derivatives as possible antimicrobial and antitubercular agents” (2012).
Values after ≈ are worked out from the molar mass of the structure shown.

Assays:
Format in all cases: functional
[1] = tested on: Mycolicibacterium smegmatis; assay: Antitubercular activity against Mycobacterium smegmatis ATCC 19420 after 7 days by resazurin assay; details: ATCC 19420, 168 h
Summary of the method: (§1)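 Middlebrook 7H9 broth with 10% OADC, culture adjusted to McFarland 2. 50 µL culture added to 150 µL fresh medium. Stocks at 2 mg/mL in DMF, tested first at 1, 10 and 100 µg/mL, then at 0.3125-5 µg/mL. DMF controls. After 7 days at 37 °C, 0.01% resazurin added. Blue-to-pink change read for MIC.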

[2] = tested on: Mycolicibacterium fortuitum; assay: Antitubercular activity against Mycobacterium fortuitum ATCC 19542 after 7 days by resazurin assay; details: ATCC 19542, 168 h; summary of the method: as §1
[3] = tested on: Mycobacterium tuberculosis; assay: Antitubercular activity against Mycobacterium tuberculosis H37Rv assessed as growth inhibition after 7 days by resazurin assay
Summary of the method: (§2)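 M. tuberculosis H37Rv ATCC 27294 grown in Middlebrook 7H9 broth with 10% OADC and adjusted to McFarland 2. Culture was diluted 1:4 into fresh medium. Compounds came from 2 mg/mL DMF stocks, screened first at 1, 10 and 100, then at 0.3125–5. DMF-only controls were included. After 7 days at 37 °C, 0.01% resazurin was added; a blue-to-pink change marked growth, and the MIC was read.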

[4] = tested on: Escherichia coli; assay: Antibacterial activity against Escherichia coli ATCC 25922 after 16 to 18 hrs by […]
[5] = tested on: Staphylococcus aureus; assay: Antibacterial activity against Staphylococcus aureus ATCC 25923 after 16 to 18 hrs by serial plate dilution method
[6] = tested on: Pseudomonas aeruginosa; assay: Antibacterial activity against Pseudomonas aeruginosa ATCC 27853 after 16 to 18 hrs by […]
[7] = tested on: Klebsiella pneumoniae; assay: Antibacterial activity against Klebsiella pneumoniae after 16 to 18 hrs by […]
[8] = tested on: Bacillus subtilis; assay: Antibacterial activity against Bacillus subtilis after 16 to 18 hrs by […]
[9] = tested on: Escherichia coli; assay: Antibacterial activity against Escherichia coli ATCC 25922 at MIC after 3 to 4 days
Summary of the method: (§3)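 Agar well diffusion on seeded agar plates, 20 mL agar per dish, dried 1 h at 37 °C. Wells punched and loaded with test compound in DMSO at its MIC. DMSO-only control. Plates run in triplicate and kept 3-4 days at 37 °C. Inhibition zone diameter measured.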

[10] = tested on: Staphylococcus aureus; assay: Antibacterial activity against Staphylococcus aureus ATCC 25923 at […] after 3 to 4 days; summary of the method: as §3
[11] = tested on: Pseudomonas aeruginosa; assay: Antibacterial activity against Pseudomonas aeruginosa ATCC 27853 at MIC after 3 to 4 days; summary of the method: as §3
[12] = tested on: Klebsiella pneumoniae; assay: Antibacterial activity against Klebsiella pneumoniae at MIC after 3 to 4 days; summary of the method: as §3
[13] = tested on: Bacillus subtilis; assay: Antibacterial activity against Bacillus subtilis at MIC after 3 to 4 days; summary of the method: as §3
[14] = tested on: Aspergillus flavus; assay: Antifungal activity against Aspergillus flavus NCIM N0.524 after 3 to 4 days by serial plate dilution method
[15] = tested on: Aspergillus fumigatus; assay: Antifungal activity against Aspergillus fumigatus NCIM N0.902 after 3 to 4 days by serial plate dilution method
[16] = tested on: Talaromyces marneffei; assay: Antifungal activity against Penicillium marneffei after 3 to 4 days by serial plate dilution method
[17] = tested on: Trichophyton mentagrophytes; assay: Antifungal activity against Trichophyton mentagrophytes after 3 to 4 days by serial plate dilution method
[18] = tested on: Candida albicans; assay: Antifungal activity against Candida albicans after 3 to 4 days by serial plate dilution method
[19] = tested on: Aspergillus flavus; assay: Antifungal activity against Aspergillus flavus NCIM N0.524 at MIC after 3 to 4 days
Summary of the method: (§4)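 Fungal suspension made by transferring a loopful of culture to 3 mL saline and seeding agar plates, 20 mL agar per dish, dried 1 h at 37 °C. Punched wells loaded with test compound in DMSO at its MIC. DMSO-only control. Triplicate plates held 3-4 days at 37 °C. Inhibition zone diameter measured.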

[20] = tested on: Aspergillus fumigatus; assay: Antifungal activity against Aspergillus fumigatus NCIM N0.902 at MIC after 3 to 4 days; summary of the method: as §4
[21] = tested on: Talaromyces marneffei; assay: Antifungal activity against Penicillium marneffei at MIC after 3 to 4 days; summary of the method: as §4
[22] = tested on: Trichophyton mentagrophytes; assay: Antifungal activity against Trichophyton mentagrophytes at MIC after 3 to 4 days; summary of the method: as §4
[23] = tested on: Candida albicans; assay: Antifungal activity against Candida albicans at MIC after 3 to 4 days; summary of the method: as §4
[24] = tested on: Mycobacterium tuberculosis; assay: Antitubercular activity against Mycobacterium tuberculosis H37Rv after 7 days by resazurin assay; details: 168 h; summary of the method: as §2

Structure (SMILES)	MIC [1]	MIC [2]	growth inhibition (GI) [3]	MIC [4]	MIC [5]	MIC [6]	MIC [7]	MIC [8]	diameter of the inhibition zone (DIZ) [9]	diameter of the inhibition zone (DIZ) [10]	diameter of the inhibition zone (DIZ) [11]	diameter of the inhibition zone (DIZ) [12]	diameter of the inhibition zone (DIZ) [13]	MIC [14]	MIC [15]	MIC [16]	MIC [17]	MIC [18]	diameter of the inhibition zone (DIZ) [19]	diameter of the inhibition zone (DIZ) [20]	also measured
Nc1nc(COC(=O)c2cccc([N+](=O)[O-])c2Cl)cs1	1 µg/mL (≈ 3.19 µM)	10 µg/mL (≈ 31.9 µM)	90%	12.5 µg/mL (≈ 39.8 µM)	12.5 µg/mL (≈ 39.8 µM)	25 µg/mL (≈ 79.7 µM)	6.25 µg/mL (≈ 19.9 µM)	12.5 µg/mL (≈ 39.8 µM)	11 mm	11 mm	<10 mm	16 mm	11 mm	25 µg/mL (≈ 79.7 µM)	25 µg/mL (≈ 79.7 µM)	12.5 µg/mL (≈ 39.8 µM)	25 µg/mL (≈ 79.7 µM)	25 µg/mL (≈ 79.7 µM)	<10 mm	<10 mm	diameter of the inhibition zone (DIZ) [21]: 11 mm; diameter of the inhibition zone (DIZ) [22]: <10 mm; diameter of the inhibition zone (DIZ) [23]: <10 mm; MIC [24]: 0.625 µg/mL (≈ 1.99 µM)
Nc1nc(COC(=O)c2ccc3ccccc3c2)cs1	10 µg/mL (≈ 35.2 µM)	10 µg/mL (≈ 35.2 µM)	<90%	6.25 µg/mL (≈ 22 µM)	6.25 µg/mL (≈ 22 µM)	6.25 µg/mL (≈ 22 µM)	6.25 µg/mL (≈ 22 µM)	6.25 µg/mL (≈ 22 µM)	16 mm	16 mm	16 mm	16 mm	16 mm	12.5 µg/mL (≈ 44 µM)	12.5 µg/mL (≈ 44 µM)	12.5 µg/mL (≈ 44 µM)	12.5 µg/mL (≈ 44 µM)	6.25 µg/mL (≈ 22 µM)	11 mm	11 mm	diameter of the inhibition zone (DIZ) [21]: 11 mm; diameter of the inhibition zone (DIZ) [22]: 11 mm; diameter of the inhibition zone (DIZ) [23]: 16 mm; MIC [24]: 2.5 µg/mL (≈ 8.79 µM)
Nc1nc(COC(=O)c2cc(F)cc(C(F)(F)F)c2)cs1	> 100 µg/mL	10 µg/mL (≈ 31.2 µM)	90%	25 µg/mL (≈ 78.1 µM)	12.5 µg/mL (≈ 39 µM)	12.5 µg/mL (≈ 39 µM)	25 µg/mL (≈ 78.1 µM)	12.5 µg/mL (≈ 39 µM)	<10 mm	11 mm	11 mm	<10 mm	11 mm	6.25 µg/mL (≈ 19.5 µM)	6.25 µg/mL (≈ 19.5 µM)	6.25 µg/mL (≈ 19.5 µM)	6.25 µg/mL (≈ 19.5 µM)	6.25 µg/mL (≈ 19.5 µM)	16 mm	16 mm	diameter of the inhibition zone (DIZ) [21]: 16 mm; diameter of the inhibition zone (DIZ) [22]: 16 mm; diameter of the inhibition zone (DIZ) [23]: 16 mm; MIC [24]: 1 µg/mL (≈ 3.12 µM)
Nc1nc(COC(=O)c2ccc(Br)cc2)cs1	2.5 µg/mL (≈ 7.98 µM)	> 100 µg/mL	<90%	25 µg/mL (≈ 79.8 µM)	25 µg/mL (≈ 79.8 µM)	25 µg/mL (≈ 79.8 µM)	6.25 µg/mL (≈ 20 µM)	25 µg/mL (≈ 79.8 µM)	<10 mm	<10 mm	<10 mm	16 mm	<10 mm	25 µg/mL (≈ 79.8 µM)	25 µg/mL (≈ 79.8 µM)	25 µg/mL (≈ 79.8 µM)	12.5 µg/mL (≈ 39.9 µM)	6.25 µg/mL (≈ 20 µM)	<10 mm	<10 mm	diameter of the inhibition zone (DIZ) [21]: <10 mm; diameter of the inhibition zone (DIZ) [22]: 11 mm; diameter of the inhibition zone (DIZ) [23]: 16 mm; MIC [24]: 2.5 µg/mL (≈ 7.98 µM)
Nc1nc(COC(=O)c2ccco2)cs1	> 100 µg/mL	> 100 µg/mL	0%	6.25 µg/mL (≈ 27.9 µM)	6.25 µg/mL (≈ 27.9 µM)	6.25 µg/mL (≈ 27.9 µM)	6.25 µg/mL (≈ 27.9 µM)	6.25 µg/mL (≈ 27.9 µM)	16 mm	16 mm	16 mm	16 mm	16 mm	6.25 µg/mL (≈ 27.9 µM)	25 µg/mL (≈ 111 µM)	6.25 µg/mL (≈ 27.9 µM)	25 µg/mL (≈ 111 µM)	6.25 µg/mL (≈ 27.9 µM)	16 mm	<10 mm	diameter of the inhibition zone (DIZ) [21]: 16 mm; diameter of the inhibition zone (DIZ) [22]: <10 mm; diameter of the inhibition zone (DIZ) [23]: 16 mm; MIC [24]: > 100 µg/mL
N#Cc1cccc(C(=O)OCc2csc(N)n2)n1	> 100 µg/mL	> 100 µg/mL	<90%	12.5 µg/mL (≈ 48 µM)	25 µg/mL (≈ 96.1 µM)	25 µg/mL (≈ 96.1 µM)	25 µg/mL (≈ 96.1 µM)	25 µg/mL (≈ 96.1 µM)	11 mm	<10 mm	<10 mm	<10 mm	<10 mm	6.25 µg/mL (≈ 24 µM)	12.5 µg/mL (≈ 48 µM)	6.25 µg/mL (≈ 24 µM)	12.5 µg/mL (≈ 48 µM)	25 µg/mL (≈ 96.1 µM)	16 mm	11 mm	diameter of the inhibition zone (DIZ) [21]: 16 mm; diameter of the inhibition zone (DIZ) [22]: 11 mm; diameter of the inhibition zone (DIZ) [23]: <10 mm; MIC [24]: 10 µg/mL (≈ 38.4 µM)
Nc1nc(COC(=O)c2c(Cl)cc(Cl)cc2Cl)cs1	> 100 µg/mL	> 100 µg/mL	<90%	25 µg/mL (≈ 74 µM)	6.25 µg/mL (≈ 18.5 µM)	25 µg/mL (≈ 74 µM)	12.5 µg/mL (≈ 37 µM)	6.25 µg/mL (≈ 18.5 µM)	<10 mm	16 mm	<10 mm	11 mm	16 mm	6.25 µg/mL (≈ 18.5 µM)	6.25 µg/mL (≈ 18.5 µM)	6.25 µg/mL (≈ 18.5 µM)	6.25 µg/mL (≈ 18.5 µM)	6.25 µg/mL (≈ 18.5 µM)	16 mm	16 mm	diameter of the inhibition zone (DIZ) [21]: 16 mm; diameter of the inhibition zone (DIZ) [22]: 16 mm; diameter of the inhibition zone (DIZ) [23]: 16 mm; MIC [24]: 10 µg/mL (≈ 29.6 µM)
Nc1nc(COC(=O)c2ccccc2)cs1	> 100 µg/mL	> 100 µg/mL	0%	25 µg/mL (≈ 107 µM)	6.25 µg/mL (≈ 26.7 µM)	25 µg/mL (≈ 107 µM)	6.25 µg/mL (≈ 26.7 µM)	6.25 µg/mL (≈ 26.7 µM)	<10 mm	16 mm	<10 mm	16 mm	16 mm	25 µg/mL (≈ 107 µM)	25 µg/mL (≈ 107 µM)	25 µg/mL (≈ 107 µM)	25 µg/mL (≈ 107 µM)	25 µg/mL (≈ 107 µM)	<10 mm	<10 mm	diameter of the inhibition zone (DIZ) [21]: <10 mm; diameter of the inhibition zone (DIZ) [22]: <10 mm; diameter of the inhibition zone (DIZ) [23]: <10 mm; MIC [24]: > 100 µg/mL
Nc1nc(COC(=O)c2c(F)cc(F)cc2F)cs1	10 µg/mL (≈ 34.7 µM)	> 100 µg/mL	<90%	6.25 µg/mL (≈ 21.7 µM)	25 µg/mL (≈ 86.7 µM)	6.25 µg/mL (≈ 21.7 µM)	25 µg/mL (≈ 86.7 µM)	25 µg/mL (≈ 86.7 µM)	16 mm	<10 mm	16 mm	<10 mm	<10 mm	6.25 µg/mL (≈ 21.7 µM)	6.25 µg/mL (≈ 21.7 µM)	6.25 µg/mL (≈ 21.7 µM)	6.25 µg/mL (≈ 21.7 µM)	6.25 µg/mL (≈ 21.7 µM)	16 mm	16 mm	diameter of the inhibition zone (DIZ) [21]: 16 mm; diameter of the inhibition zone (DIZ) [22]: 16 mm; diameter of the inhibition zone (DIZ) [23]: 16 mm; MIC [24]: 5 µg/mL (≈ 17.3 µM)
